“Also recorded” adds a separate entry of the source. Peptide text beside a SMILES is read from it.
What was measured:
Settings in all cases: aspartame 10mM, neotame 1mM, sucralose 2 mM; compared with hTas1R2/hTas1R3
[1] = biological target: T1, h(1–572)smTas1R2 + hTas1R3 (Homo sapiens, UniProt Q8TE23, A658V/A782V/G696S/I595M/I692T/L639V/L764F/L798F/M682V/M697L/P624L/P678S/P710T/Q592E/S703N/S784D/T716M/V687A/V718I/V741A); test: Ca2+ mobilization, chimera receptor; type: cell-based, human/squirrel monkey
T1 sequence (Q8TE23 20-839 Q592E/I595M/P624L/L639V/A658V/P678S/M682V/V687A/I692T/G696S/M697L/S703N/P710T/T716M/V718I/V741A/L764F/A782V/S784D/L798F): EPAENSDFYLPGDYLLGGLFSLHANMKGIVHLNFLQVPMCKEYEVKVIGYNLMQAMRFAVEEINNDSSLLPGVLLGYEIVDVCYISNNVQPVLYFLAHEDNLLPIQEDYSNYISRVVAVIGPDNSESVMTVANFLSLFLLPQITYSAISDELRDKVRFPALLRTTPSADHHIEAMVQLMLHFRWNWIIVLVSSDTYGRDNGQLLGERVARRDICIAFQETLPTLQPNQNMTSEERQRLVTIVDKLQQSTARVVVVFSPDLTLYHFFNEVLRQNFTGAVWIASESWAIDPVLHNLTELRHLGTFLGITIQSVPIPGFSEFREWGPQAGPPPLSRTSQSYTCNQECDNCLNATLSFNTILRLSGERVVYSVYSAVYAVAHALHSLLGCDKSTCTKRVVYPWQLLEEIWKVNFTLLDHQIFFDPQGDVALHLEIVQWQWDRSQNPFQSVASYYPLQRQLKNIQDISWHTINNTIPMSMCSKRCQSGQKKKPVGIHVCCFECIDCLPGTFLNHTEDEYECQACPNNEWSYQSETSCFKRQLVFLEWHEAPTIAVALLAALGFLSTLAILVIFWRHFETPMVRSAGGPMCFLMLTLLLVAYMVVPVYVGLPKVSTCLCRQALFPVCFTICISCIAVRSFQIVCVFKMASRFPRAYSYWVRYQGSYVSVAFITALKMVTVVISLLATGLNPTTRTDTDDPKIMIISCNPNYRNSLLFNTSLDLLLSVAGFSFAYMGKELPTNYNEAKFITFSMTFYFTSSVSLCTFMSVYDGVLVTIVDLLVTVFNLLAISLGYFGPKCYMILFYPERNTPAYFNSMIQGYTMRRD
T1 sequence (Q7RTX0 21-852 partner): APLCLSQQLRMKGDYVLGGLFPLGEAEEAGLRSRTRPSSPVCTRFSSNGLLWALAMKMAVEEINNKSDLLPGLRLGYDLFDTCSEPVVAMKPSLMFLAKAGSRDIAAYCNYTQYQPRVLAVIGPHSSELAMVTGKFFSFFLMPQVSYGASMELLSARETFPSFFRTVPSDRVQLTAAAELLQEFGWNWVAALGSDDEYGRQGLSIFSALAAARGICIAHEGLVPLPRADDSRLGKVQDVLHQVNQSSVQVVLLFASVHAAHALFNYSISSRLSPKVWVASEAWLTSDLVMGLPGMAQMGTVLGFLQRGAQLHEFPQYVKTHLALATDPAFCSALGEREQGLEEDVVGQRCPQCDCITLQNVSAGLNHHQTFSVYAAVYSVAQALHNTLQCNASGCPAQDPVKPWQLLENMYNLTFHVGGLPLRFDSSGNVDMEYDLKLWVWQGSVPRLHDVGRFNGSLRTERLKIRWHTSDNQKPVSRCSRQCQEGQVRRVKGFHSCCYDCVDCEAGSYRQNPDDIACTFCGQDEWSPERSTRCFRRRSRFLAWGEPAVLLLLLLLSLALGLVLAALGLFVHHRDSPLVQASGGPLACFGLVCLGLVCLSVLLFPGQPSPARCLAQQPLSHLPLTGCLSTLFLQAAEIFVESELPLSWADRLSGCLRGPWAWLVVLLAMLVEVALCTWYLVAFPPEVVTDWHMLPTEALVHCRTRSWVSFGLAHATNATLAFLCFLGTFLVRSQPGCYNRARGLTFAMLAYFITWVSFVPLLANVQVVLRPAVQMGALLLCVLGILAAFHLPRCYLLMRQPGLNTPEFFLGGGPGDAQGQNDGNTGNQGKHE
Procedure, shortened: (§1)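 HEK293E cells grown at 37°C in Opti-MEM with 5% FBS and seeded at 50,000/well. Cells co-lipofected with Tas1R plasmids and Gα16-gust44 (0.06 μg each per well); medium changed at 20 h, assayed 24 h later. Cells loaded 1 h with Fluo-4 AM in HEPES-buffered HBSS. Tastant added at 30 s; fluorescence (ex 488/em 525 nm) read every 2 s for 150 s more. ΔF/F normalised to human receptor maximal sucralose response; mean ± SEM, three independent experiments.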

hTas1R2:S40T+hTas1R3 = biological target: T2, hTas1R2:S40T+hTas1R3 (Homo sapiens, UniProt Q8TE23, S40T); test: Ca2+ mobilization, mutated human receptor; type: cell-based
T2 sequence (Q8TE23 20-839 S40T): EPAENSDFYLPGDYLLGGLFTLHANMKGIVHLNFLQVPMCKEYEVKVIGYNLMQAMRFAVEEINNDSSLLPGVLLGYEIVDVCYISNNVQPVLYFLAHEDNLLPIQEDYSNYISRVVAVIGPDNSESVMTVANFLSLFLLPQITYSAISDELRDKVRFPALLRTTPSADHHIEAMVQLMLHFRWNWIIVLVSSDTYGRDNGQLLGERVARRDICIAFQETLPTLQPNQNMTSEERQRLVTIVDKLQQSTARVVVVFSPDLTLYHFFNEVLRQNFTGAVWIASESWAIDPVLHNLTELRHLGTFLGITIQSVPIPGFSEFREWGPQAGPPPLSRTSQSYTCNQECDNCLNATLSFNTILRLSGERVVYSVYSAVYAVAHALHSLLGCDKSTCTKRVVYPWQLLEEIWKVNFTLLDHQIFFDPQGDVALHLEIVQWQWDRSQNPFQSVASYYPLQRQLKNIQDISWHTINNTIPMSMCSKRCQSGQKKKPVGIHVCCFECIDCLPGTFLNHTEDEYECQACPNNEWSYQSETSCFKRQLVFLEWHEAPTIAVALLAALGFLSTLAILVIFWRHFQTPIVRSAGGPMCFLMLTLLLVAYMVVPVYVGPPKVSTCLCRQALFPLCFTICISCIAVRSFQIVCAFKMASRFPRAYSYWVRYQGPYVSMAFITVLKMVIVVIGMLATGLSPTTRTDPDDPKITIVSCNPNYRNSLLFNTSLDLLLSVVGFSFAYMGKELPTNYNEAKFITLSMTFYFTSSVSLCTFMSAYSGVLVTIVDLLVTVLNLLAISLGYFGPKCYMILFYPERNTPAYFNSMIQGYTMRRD
T2 sequence (Q7RTX0 21-852 partner): T1 sequence (Q7RTX0 21-852 partner)
Procedure, shortened: as §1

[2] = biological target: sm(1–567)hTas1R2 + hTas1R3 (Saimiri sciureus, UniProt A3QP08, A682V/A736V/D779S/E587Q/F759L/F793L/I713V/L619P/L692M/M590I/M711T/N698S/S673P/S691G/T687I/T705P/V634L/V653A/V677M/V777A); test: Ca2+ mobilization, chimera receptor; type: cell-based, human/squirrel monkey

Row | Structure (SMILES) | calcium response to sweetener [1] | calcium response to sweetener (hTas1R2:S40T+hTas1R3) | calcium response to sweetener [2]
1 | COC(=O)[C@H](Cc1ccccc1)NC(=O)[C@H](CC(=O)O)NCCC(C)(C)C [neotame] | significantly reduced responses; also recorded: significant reduction of the response | did not affect significantly | no responses
2 | OC[C@H]1O[C@H](O[C@]2(CCl)O[C@H](CCl)[C@@H](O)[C@@H]2O)[C@H](O)[C@@H](O)[C@H]1Cl [sucralose] | significant reduction of the response | significantly reduced | significant increase of the response
3 | COC(=O)[C@H](Cc1ccccc1)NC(=O)[C@@H](N)CC(=O)O [aspartame, L-α-aspartly-L-phenylalanine methyl ester] (H-Asp-Phe-OMe) | significantly reduced responses; also recorded: significant reduction of the response | abolished | no responses

— paper PMC3149845 (The Journal of neuroscience : the official journal of the …, 2011)
